Here are results for 20 compounds from ChEMBL document CHEMBL1135932, “5'-Deoxy congeners of 9-(3-amido-3-deoxy-beta-D-xylofuranosyl)-N(6)-cyclopentyladenine: new adenosine A(1) receptor antagonists and inverse agonists” (J Med Chem, 2002).

Experiment [1] deals with T1, Adenosine receptor A1 (Homo sapiens) (UniProt P30542).
T1 sequence (whole entry): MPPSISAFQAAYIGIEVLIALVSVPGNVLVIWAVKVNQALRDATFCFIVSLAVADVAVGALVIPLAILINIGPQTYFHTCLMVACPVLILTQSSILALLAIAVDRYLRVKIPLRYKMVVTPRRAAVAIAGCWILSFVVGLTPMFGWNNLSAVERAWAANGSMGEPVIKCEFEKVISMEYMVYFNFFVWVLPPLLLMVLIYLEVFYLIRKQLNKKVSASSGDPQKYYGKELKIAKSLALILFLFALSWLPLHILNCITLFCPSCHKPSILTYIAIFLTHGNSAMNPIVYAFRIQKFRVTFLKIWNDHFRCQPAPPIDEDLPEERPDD
Nature of the experiment: Forskolin-induced cAMP production at human Adenosine A1 receptor. The class given is functional. In outline: (§1)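 Human A1-expressing CHO cells seeded at 2 × 10⁵ cells/well. Next day, 30 min at 37 °C in Hepes-buffered medium pH 7.4 with adenosine deaminase (5 U/mL), cilostamide (50 μM) and rolipram (50 μM). […] Expressed as % of forskolin.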
In general terms: Changes in cAMP serve as a functional read-out for many G protein-coupled receptors.

In experiment [2] the target is T2, Adenosine receptor A1 (Rattus norvegicus, UniProt P25099).
T2 sequence (P25099 whole entry): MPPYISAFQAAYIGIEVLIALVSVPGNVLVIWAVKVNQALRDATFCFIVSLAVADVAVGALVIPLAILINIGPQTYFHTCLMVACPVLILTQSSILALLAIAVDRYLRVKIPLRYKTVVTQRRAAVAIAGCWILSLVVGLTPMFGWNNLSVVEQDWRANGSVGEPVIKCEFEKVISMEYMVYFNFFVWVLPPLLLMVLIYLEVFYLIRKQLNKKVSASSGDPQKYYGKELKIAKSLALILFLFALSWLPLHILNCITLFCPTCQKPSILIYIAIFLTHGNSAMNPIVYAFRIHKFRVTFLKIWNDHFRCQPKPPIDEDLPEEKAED
Nature of the experiment: Binding affinity at rat Adenosine A1 receptor in the absence of GTP. The method, boiled down: (§2)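 GTP shift taken from these two Ki values. Done only for compounds giving >50% radioligand displacement at 10⁻⁶ M. At least three independent experiments in duplicate.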

Experiment [3] addresses T2, Adenosine receptor A1. Nature of the experiment: Binding affinity at rat Adenosine A1 receptor in the presence of GTP. The method, boiled down: as §2
In experiment [4] the target is T3, Adenosine receptor A1 (Homo sapiens, UniProt P30542).
T3 sequence (P30542 whole entry): T1 sequence (whole entry)
Nature of the experiment: Binding affinity at human Adenosine A1 receptor expressed in CHO cells. The experiment is classed as cell-based. In outline:
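Membranes from CHO cells stably expressing human A1 receptor (~3 pmol/mg protein), 6 μg, incubated 1 h at 25 °C in 50 mM Tris HCl pH 7.4 with ~1.6 nM [³H]DPCPX and increasing test concentrations. Stopped by dilution in ice-cold buffer, then filtration. At least three independent experiments in duplicate.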

Experiment [5] deals with T4, Adenosine receptor A1 (Rattus norvegicus) (UniProt P25099).
T4 sequence (whole entry): T2 sequence (P25099 whole entry)
Briefly: Percent displacement of radioligand at 10e-6 M from rat Adenosine A1 receptor. In outline: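 Radioligand displacement by ligand at 10⁻⁶ M, using rat cortical membranes labelled with [³H]DPCPX.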

For experiment [6], the target named is T1, Adenosine receptor A1 (Homo sapiens). Briefly: Forskolin-induced cAMP production at human Adenosine A1 receptor receptor. The class given is functional. The method, boiled down:
as §1

Experiment [7] has as its target Adenosine receptor A2a (Rattus norvegicus, UniProt P30543). Briefly: Binding affinity at rat Adenosine A2A receptor. In outline: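 Rat striatal membranes with [³H]ZM241385 as radioligand. At least three independent experiments in duplicate.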
Experiment [8] addresses T1, Adenosine receptor A1 (Homo sapiens). Briefly: Forskolin-induced cAMP production at human A1 adenosine receptor. The experiment is classed as functional. In outline:
as §1

Chain of Adenosine receptor A2a (P30543 whole entry): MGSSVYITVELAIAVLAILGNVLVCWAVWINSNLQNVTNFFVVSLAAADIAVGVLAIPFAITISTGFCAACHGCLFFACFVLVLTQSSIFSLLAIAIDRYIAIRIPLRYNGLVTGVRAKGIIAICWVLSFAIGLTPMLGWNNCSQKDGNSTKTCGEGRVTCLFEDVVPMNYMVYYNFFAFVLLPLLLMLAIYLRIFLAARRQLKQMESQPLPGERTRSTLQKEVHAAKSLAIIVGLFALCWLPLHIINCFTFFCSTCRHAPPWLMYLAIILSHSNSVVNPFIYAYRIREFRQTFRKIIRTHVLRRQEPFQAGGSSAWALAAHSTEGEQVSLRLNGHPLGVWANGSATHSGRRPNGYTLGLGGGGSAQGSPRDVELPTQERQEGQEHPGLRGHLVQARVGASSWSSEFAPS

`CCCn1c(=O)c2[nH]c(C3CCCC3)nc2n(CCC)c1=O` yielded a Production in experiment [1] of 157%.

The term Ki denotes the equilibrium dissociation constant of an inhibitor or competing ligand from its target. On to `C[C@H]1O[C@@H](n2cnc3c(NC4CCCC4)ncnc32)[C@H](O)[C@H]1NC(=O)C1(c2ccccc2)CCCC1`, for which the Ki in experiment [2] came to 138 nM; in experiment [3], 114 nM.

With `CC(C)c1ccc(C(=O)N[C@@H]2[C@@H](O)[C@H](n3cnc4c(NC5CCCC5)ncnc43)O[C@@H]2C)cc1`, in experiment [2], the Ki turned out to be 270 nM.

Turning to `C[C@H]1O[C@@H](n2cnc3c(NC4CCCC4)ncnc32)[C@H](O)[C@H]1NC(=O)CCCOc1ccccc1`, in experiment [2], the Ki was determined as 473 nM.

In turn, `Cc1ccc(C(=O)N[C@@H]2[C@@H](O)[C@H](n3cnc4c(NC5CCCC5)ncnc43)O[C@@H]2C)cc1C` registered an inhibition constant (Ki) in experiment [2] of 236 nM.

As to `OC[C@H]1O[C@@H](n2cnc3c(NC4CCCC4)ncnc32)C[C@H]1O`, the Ki was 110 nM in experiment [2] and 470 nM in experiment [3].

For the compound `O=C(N[C@@H]1[C@@H](O)[C@H](n2cnc3c(NC4CCCC4)ncnc32)O[C@@H]1CO)c1ccc(F)c(Cl)c1`, the Production in experiment [1] came out at 125%. In addition, the Ki in experiment [2] was 78 nM; in experiment [3] it was 54 nM; in experiment [4] it was 579 nM.

Regarding `Cc1ccc(C(=O)N[C@@H]2[C@@H](O)[C@H](n3cnc4c(NC5CCCC5)ncnc43)O[C@@H]2C)cc1F`, the Dispacement in experiment [5] came to 47%.

Regarding `CCc1ccc(C(=O)N[C@@H]2[C@@H](O)[C@H](n3cnc4c(NC5CCCC5)ncnc43)O[C@@H]2C)cc1`, the inhibition constant (Ki) in experiment [2] is 240 nM.

`C[C@H]1O[C@@H](n2cnc3c(NC4CCCC4)ncnc32)[C@H](O)[C@H]1NC(=O)C1CCCC[C@H]1C(=O)c1cccs1` (some centres not stated): in experiment [1], the Production was 182%. Also, the Ki worked out at 98 nM in experiment [2], 70 nM in experiment [3] and 971 nM in experiment [4].

`O=C(N[C@@H]1[C@@H](O)[C@H](n2cnc3c(NC4CCCC4)ncnc32)O[C@@H]1CO)c1ccc2c(c1)OCO2` gave a Production in experiment [1] of 126%. In addition, the values for the inhibition constant (Ki) in experiment [2] and in experiment [4] were 102 nM and 443 nM, respectively.

Take `C[C@H]1O[C@@H](n2cnc3c(NC4CCCC4)ncnc32)[C@H](O)[C@H]1NC(=O)CCCc1cccs1`: the Production in experiment [1] came out at 148%. Further, the results for the Ki in experiment [2], in experiment [3] and in experiment [4] were 55 nM, 38 nM and 419 nM, respectively.

Take `O=C(CCCc1cccs1)N[C@@H]1[C@@H](O)[C@H](n2cnc3c(NC4CCCC4)ncnc32)O[C@@H]1CO`: the Production in experiment [1] is 152%. In addition, the Ki in experiment [2] is 67 nM; in experiment [3] it was 46 nM; in experiment [4], 630 nM.

As for `C[C@H]1O[C@@H](n2cnc3c(NC4CCCC4)ncnc32)[C@H](O)[C@H]1O`, the Ki in experiment [2] turned out to be 70 nM; in experiment [3], 450 nM.

Take `Cn1cnc2c(NC3CCCC3)ncnc21`: the Production in experiment [6] was 139%. Moreover, the Ki in experiment [2] was 279 nM; in experiment [3] it was 259 nM; in experiment [4], 1190 nM.

Regarding `C[C@H]1O[C@@H](n2cnc3c(NC4CCCC4)ncnc32)[C@H](O)[C@H]1NC(=O)C1(c2ccccc2)CCCCC1`, the Ki in experiment [2] is 286 nM; in experiment [3] it was 210 nM.

Turning to `CC(C)c1ccc(C(=O)N[C@@H]2[C@@H](O)[C@H](n3cnc4c(NC5CCCC5)ncnc43)O[C@@H]2CO)cc1`, the Ki is 171 nM in experiment [2] and 437 nM in experiment [7].

On to `C[C@H]1O[C@@H](n2cnc3c(NC4CCCC4)ncnc32)[C@H](O)[C@H]1NC(=O)c1ccc(F)c(Cl)c1`, for which the Displacement in experiment [5] was found to be 44%.

Consider `Cc1ccc(C(=O)N[C@@H]2[C@@H](O)[C@H](n3cnc4c(NC5CCCC5)ncnc43)O[C@@H]2CO)cc1C`, for which the Ki was 24 nM in experiment [2], 17 nM in experiment [3] and 137 nM in experiment [4]. Further, the Production in experiment [8] came to 126%.

Regarding `Cc1ccc(C(=O)N[C@@H]2[C@@H](O)[C@H](n3cnc4c(NC5CCCC5)ncnc43)O[C@@H]2CO)cc1F`, the Production in experiment [1] amounted to 135%. Further, the values for the inhibition constant Ki in experiment [2] and in experiment [4] were 112 nM and 773 nM, respectively.
